Experimental data: the EternaBench riboswitch data

System: MS2 coat protein
Assay: apparent Kd, MS2 coat protein; higher = weaker binding; RNA-MaP array; FMN 200 µM where present
Procedure, shortened: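 Designs were transcribed by stalled E. coli RNA polymerase on Illumina sequencing-chip clusters. They were titrated with SNAP-549-labelled MS2 coat protein from 0.7 or 1.5 nM, doubling to 3 µM, without and then with constant ligand. Buffer: 100 mM Tris-HCl pH 7.5, 80 mM KCl, 4 mM MgCl2, BSA, DTT, yeast tRNA, Tween-20. Green signal was normalised to red-channel RNA signal and control-cluster median Fmax. Apparent Kd is the median of filtered per-cluster binding-curve fits.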

[1] = designed as: OFF switch for flavin mononucleotide, no ligand
[2] = ligand present: flavin mononucleotide, designed as: OFF switch for flavin mononucleotide
[3] = designed as: ON switch for flavin mononucleotide, no ligand
[4] = ligand present: flavin mononucleotide, designed as: ON switch for flavin mononucleotide

Sequence	apparent Kd [1]	apparent Kd [2]	apparent Kd [3]	apparent Kd [4]
GGGUAGAUCCGAGGAUAUACAAUCCGGAAACGGUACAUGAGGAUCACCCAUGUAGAAGGCGGAUCUACAGGUACUAAAGUACCC	0.00632 µM	0.00865 µM		
ACAUGAGGAUCACCCAUGUUCGUCGCGUUGUGUCGCGAGUCUGAGGAUAUCGAGGUGGGUUUUGUUGAGAAGGCGGGCCCGUGU			0.129 µM	0.151 µM
GGGUUUGGUGUGAGGAUAUGUUUGGGUAAACCCGGGCAGAAGGCACAUGAGGAUCACCCAUGUAAGCCGGGCCC	0.0149 µM	0.0147 µM		
UAUUUACAUGAGGAUCACCCAUGUCAGGAUAUGUUUCUAUCGUCGAAAGAUGAUAUUUGCAGAAGGGACAAUAU	0.0361 µM	0.0725 µM		
AUAAUUUUAUAAUUCUAUAUAUUCAGAAGGCAUAACAUGAGGAUCACCCAUGUAAAUUAAUGUUAUGAGGAUAUGAUUCGGUUA	0.0139 µM	0.0673 µM		
CUGCGGUAGGAGAAGGACGGCGGGUUCUUUUCGUACAUGAGGAUCACCCAUGUAGGAUAUCCUACCUCAGGCGGCCUACUACAG	0.00589 µM	0.00742 µM		
UAGUAUCUGCAGGAUAUCAGUGGAAAACACGUAUGAGAAGGGCAGACAUGAGGAUCACCCAUGUAUAGGGUCCG	0.0814 µM	0.206 µM		
AAUUAUUAUUGAGGAUAUCGUAUUGAAAUAAUAUGAGAAGGCGGGAUAAACAUGAGGAUCACCCAUGUGAGCCUGAUGCUUGUG	0.0166 µM	0.0163 µM		
AUUUUAAAGGGAGGAUAUACAUGAGGAUCACCCAUGUAAACAUGAGGAUCACCCUUGUAAACAAUGUAGAAGGCCUAAAUCUAU	0.013 µM	0.0161 µM		
GCAAACACAUGAGGAUCACCCAUGUGGAAAGAGCAAUUAGGCUAGGAUAUUCAUGUCGUUUGCAAGAAGAAGGAGCCAUAGUGG			0.56 µM	0.157 µM
GUCAGCUCGUGAGGAUAUACAUGUGCUGGAAACAGCACUAUUAAGAUCACAUGAGGAUCACCCAUGUAGAAGGCACGAGCUGAU	0.0473 µM	0.63 µM		
ACGUGUCGUGUAGGAUAUGACACAGGAAACUGGUCAGAAGGACAUGAGGAUCACCCAUGUAAAAUGUUCAAGAAUAACGUAUGC	0.0433 µM	0.108 µM		
GUGUAGCAAGGAUAUACAUGAGGAUCACCCAUGUGAAUAAGAUAGAAUAAGAUAAAGUGUAGAAGGUGUAGUGU	0.0353 µM	0.0357 µM		
UUACAGGUUUAAGGCGUUCCCAGACAUGAGGAUCACCCAUGUAGAAGGACCGUAAGAAAUUUUCGGUAGGAUAUACAUUAAGGG	0.0286 µM	0.0292 µM		
GUAACAUGAGGAUCACCCAUGUAUAGAACACUCAAUAGAUCUGAGGAUAUACUAGAAUUUACGUAGUAGAAGGCAGUGGGUACA			0.0641 µM	0.0336 µM
CGUGACUACAUAGGAUAUUGAUACAUGAGGAUCACCCAUGUCACCCAUUUAUAUAUUAGUGUUGACAAGAAGGAUGUGGUCACG			0.0162 µM	0.00725 µM
CAGCUCUGAGGAUAUCCACCCUCGUACAUGAGGAUCACCCAUGUUUCCCUCUGGGCUUUCGGAGAAGGCAGGUAUC	0.0591 µM	0.0553 µM		
GCGUUCUUGUAGAAGGUACCUUCAACAUAUUAUAAACGCUAGACACAUGAGGAUCACCCAUGUUGUAAGGAUAUACAUGAACGC			0.0167 µM	0.0135 µM
GCCAGCGCAUGAGGAUAUGCUCCCGUUUCGGGAGCAGAAGGCAUGUCAUAAGACAUGAGGAUCACCCAUGUAGUUAAGAUGGCA			0.258 µM	0.0136 µM
ACAUGGAAUACAGGAUAUGUAAGUUUUAAGUAGAUUGGUUAUUACUUUACAACAGAAGGGUAAUACAUGAGGAUCACCCAUGUA			0.0191 µM	0.016 µM
GGGUACAUCUGAGGAUAUCAUGUAAAUACAUGAGGAUCACCCAUGUCGAUGGAGACAUCGGAGAUUGAGAAGGCCGAUGUACCG			0.263 µM	0.014 µM
AAUCCACAUGAGGAUCACCCAUGUGAGGAUAUGAUACUAUGUACUUCGGUACAUAGUAUCAGAAGGCACAAAGG	0.0548 µM	0.0996 µM		
ACGCCUCCUGUCAGGAUAUGCAUCGGGCUUCCGCAGCAGAAGGGACAUGAGGAUCACCCAUGUCAAAUAAAAUC	0.0176 µM	0.0583 µM		
AUGUUACAUGAGGAUCACCCAUGUGAGGAUAUGUGUACCGGUAAAAAAGUGUUUGGCCACAGAAGGCAUUUGGG	0.0445 µM	0.0845 µM		

Sequence	apparent Kd [1]	apparent Kd [2]	apparent Kd [3]	apparent Kd [4]
UGCAGACAUGAGGAUCACCCAUGUCAGGAUAUUGGACUAUGCAAUGUAUUGUUAGUACCAAGAAGGGACCCGUC	0.0318 µM	0.0272 µM		
GAAUUCGCAUGAGGAUAUGCUCCCGUUUCGGGAGCAGAAGGCAUGUCAUAAGACAUGAGGAUCACCCAUGUAGUUAAGAUUGAA			0.196 µM	0.0113 µM
GUCAGCUCGUGAGGAUAUACAACACUGCUUCGGCAGUGUAUUAAGAACACAUGAGGAUCACCCAUGUAGAAGGCACGAGCUGAU	0.00492 µM	0.00608 µM		
CUAGACUUAUCAGGAUAUCAUCGCGUGGAUUAACCCUGUGAUUACAUGAGGAUCACCCAUGUGCUUGAGAAGGGAUUACUAUUU	0.0288 µM	0.114 µM		
AACUCACAUGAGGAUCACCCAUGUGAGGAUAUAUUGUUAUGGAUGUUAUUUUGUAGUGGUAGAAGGCGCGUGAU	0.0153 µM	0.0152 µM		
CUUACACAUGAGGAUCACCCAUGUGAGGAUAUGCGUACGUUGUCCGUAGGCGACGUGCGCAGAAGGCGCUUGGU	0.0616 µM	0.062 µM		
UACAGCUUGACAGGAUAUACAUGUCAGCGAAAGCUGACUAUCUUAAUAACAUGAGGAUCACCCAUGUAGAAGGGUCGAGCUGUA	0.0168 µM	0.0267 µM		
UACAUCAAUGAAGGAUAUCGAUAUCCAACAUGAGGAUCACCCAUGUUGAGGAUCACCCAUGUAAAUGAGAAGGUUAACAUAACU			0.0949 µM	0.0833 µM
CUUUCGUGAGGAUAUCAGUAGUAAAUAAAUAAAAUUACUACUGAGAAGGCACAUGAGGAUCACCCAUGUUCCUU	0.0118 µM	0.0185 µM		
UUUGUUGUUGUGAGGAUAUCGUUGAUUUUUUGAAACGAGAAGGCACAUGAGGAUCACCCAUGUUUGUUGUUGGU	0.0662 µM	0.248 µM		
CCGGAAAUGCAGGAUAUCGUAUCGGAUACGAUACGAGAAGGGUAUACAUGAGGAUCACCCAUGUGUCCUCCCGG	0.0383 µM	0.109 µM		
UGAUAAUACGUCAGGAUAUGCGUCAUAGAGAAGUGGUAGAAGGGACAUGAGGAUCACCCAUGUUUUGGGUUAUA	0.132 µM	0.0935 µM		
AGUAAGAUGCAGAAGGUGUCAGCGAGAGCUGCACAUGAGGAUCACCCAUGUUGUCGGUGACGACACAAGGAUAUGCAUCUUACA			0.0314 µM	0.0128 µM
GUGCUUGUCGAAGGAUAUGGUUACAUGAGGAUCACCCAUGUUAUGCUUGGAAAAUUGUUUAGUUUCCAGAAGGUCGAUUAGUUG	0.0197 µM	0.0177 µM		
AAAAAAAGAUCACAGGAUAUACGAAAAAAAACAUGAGGAUCACCCAUGUAAAAAAAAAAAAAAAAGUAGAAGGGUGAUCCAAAAAA			0.16 µM	0.279 µM
AGGAGGUUAGGAUAUGCUGCUCGUCACUUGCGUGAUGAGUAGCAGAAGGAACAUGAGGAUCACCCAUGUAAAAA	0.0302 µM	0.0319 µM		
GUCGUGUGAGGAUAUGGUUCGUCGCAGUGGCGGUCGGCGACCUAGAAGGCACAUGAGGAUCACCCAUGUAUGUG	0.122 µM	0.084 µM		
GUAGUGCUCAUAGGAUAUCGGGAACAACGUAGACAGGUUGUACAUGAGGAUCACCCAUGUAAAGUCGAGAAGGGUGAUCACGCC			0.519 µM	0.194 µM
AGAGACCUCACAGGAUAUGCUGGACUUUGUCCAGCAGAAGGGUGAAAACAUGAGGAUCACCCAUGUAUGGUCUCCAAAUUUAAA			0.186 µM	0.0121 µM
UCGGAGUAAGUGAGGAUAUGUGCGCCUUUAAGCGUACAGAAGGCACAUGAGGAUCACCCAUGUGAGGCCUGCCA	0.0189 µM	0.039 µM		
GGAUAUAUUACAUGAGGAUCACCCAUGUCAGAACGGGUAAUCAGAAGGUACUAUUAGAGAAAGAGUAAGGAUAUGAUUAUAUCC			0.801 µM	0.165 µM
GCGAUUUUGUAAGGAUAUACACGAGUUUCAAGUGUAGAAGGUACUUACAUGAGGAUCACCCAUGUAUACAUGGAUAAUAGUCGC			0.548 µM	0.0842 µM
UGUCAAGCAGGAUAUGCACGUAAUAACAUGAGGAUCACCCAUGUGACCGAUUUAUAUUCUGCAGAAGGGCUUGGUU	0.0378 µM	0.14 µM		
GUAGCAUACCGAGGAUAUCUAUCCCGGAAACGGACAUGAGGAUCACCCAUGUGGCGAAAGCCUUGGGAGAAGGCGGAAUGCUAC			0.0467 µM	0.0172 µM
